# Screening data: PubChem, several laboratories
# hK5 inh: blocks human kallikrein 5 protease activity; Q9Y337; recombinant hK5, fluorogenic AMC substrate cleavage; inhibition, % at 5 µM; 210,000 tested, 0.59% active;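 active = inhibition of 40% or more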;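 note: 0% = enzyme controls without compound and 100% = no-enzyme blanks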
# FXIa inh: blocks human coagulation factor XIa protease activity | P03951 | purified FXIa, Boc-Glu-Ala-Arg-AMC fluorogenic substrate | inhibition, % at 5 µM | 220,000 tested, 0.14% active;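 active = inhibition of at least 40%; inactive = inhibition below 40%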;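 note: fluorescence of freed AMC excited at 355 nm; 0% = enzyme without compound and 100% = no enzyme blank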
# m-calpain inh: calpain II (pig) inhibition. inhibition, % at 16 µM. purified calpain II, fluorogenic peptide substrate, 30 min. 220,000 tested, 0.37% active;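 active = inhibition above about 50%, limit read from the data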
# Thrombin inh: thrombin (human) inhibition. inhibition, % at 5 µM. P00734. 220,000 tested, 0.26% active. alpha-thrombin, Boc-VPR-AMC fluorogenic substrate cleavage. AID 1046;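 active = inhibition at or above 40%; inactive = inhibition below 40%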;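 note: 0% = enzyme with no compound and 100% = wells without enzyme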
#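 signal = AMC fluorescence, 355/460 nm | material = human alpha-thrombin enzyme | control set = enzyme without compound as high, wells lacking enzyme as low | times = reaction at room temperature | read-out basis = percent inhibition scaled between no-compound controls and no-enzyme blanks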
# FXIIa inh: factor XIIa (human) inhibition; purified FXIIa, Boc-QGR-AMC fluorogenic substrate, 2 h; AID 800; 220,000 tested, 0.3% active; P00748; inhibition, % at 5 µM; in the data active = inhibition above about 40%;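 note: 0% = enzyme with no compound and 100% = blank without enzyme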
# Starred values were filed as active, the others as inactive; ! = not active in a repeat. The list is not random: actives were taken first. Their share in the collection is about 1.4%.
SMILES,hK5 inh,FXIa inh,m-calpain inh,Thrombin inh,FXIIa inh
S=C(NCC1CCCO1)Nc1ccc(Nc2ccccc2)cc1 (configuration not stated),40.1*,29.3,28.8,-3.1,25.3
Nc1cccc2c1C(=O)N(C(=O)c1ccco1)C2=O,9.4,11.2,-328.2,47.0*,15.1
CCC(=O)NC(=S)Nc1cccc(NC(=O)c2ccccc2)c1,21.5,35.2,25.8,40.4*,34.6
COc1cccc(CNC(=O)C2CCC(CNS(=O)(=O)c3cccc4nsnc34)CC2)c1 (configuration not stated),0.6,1.4,-4.9,2.1,9.4
O=C(NC1CCCCC1)c1noc2c1CCCCC2,4.4,-1.9,-11.0,-0.1,11.8
CCC(=O)c1ccc(OCc2ccccc2)c(OC)c1,-20.1,-2.1,11.9,-8.3,-0.3
CC(C)Cc1cc(C(=O)NCc2cccs2)no1,54.7*,7.8,14.1,21.3,7.7
CC12C=CC3(O1)C(C(=O)N(c1cccnc1)C3C(=O)NC1CCCCC1)C2C(=O)Nc1ccccc1 (configuration not stated),72.4*,1.5,6.2,11.2,24.4
Cc1c(C(=O)c2ccc([N+](=O)[O-])cc2)c(=O)n(C)c(=O)n1C,-10.9,-5.8,34.6,-4.1,-1.7
Cn1c(CSCCOc2ccccc2)n[nH]c1=S,53.4*,-9.2,17.6,-5.0,0.4
O=C(Oc1ccc2c(=O)c(Cl)coc2c1)c1cccnc1,-9.5,65.8*,-199.5,23.1,29.9
COC(=O)c1c(C)oc(C)c(C(=O)OC)c1=O,73.8*,11.1,7.6,17.1,20.9
CN(C)CCCNc1ncnc2sc(-c3ccccc3)cc12,-0.2,-0.3,-46.4,95.2*,7.4
COCCCNC(=O)CSc1nc2c(sc3ccccc32)c(=O)n1CCCC(=O)NCC1CCCO1 (configuration not stated),-1.8,-4.4,-22.8,15.9,10.3
CCCCCCCCCCCCCCCCn1cc[n+](C)c1,-1.1,-0.1,54.0*!,-6.8,7.3
CC(=O)c1sc(=S)n(-c2ccccc2)c1C,12.8,11.2,17.6,13.6,23.2
COc1ccc(C(=O)Nc2ccccc2C(=O)NC(Cc2c[nH]c3ccccc23)C(=O)O)cc1 (configuration not stated),4.6,-0.3,28.4,-8.7,7.3
Cc1occc1C(=O)NNC(=O)Nc1ccc([N+](=O)[O-])cc1,7.1,2.5,13.6,-8.7,9.4
Cc1nnc(NC(=O)c2c(F)cccc2F)s1,-7.2,5.8,-42.4,-2.7,20.8
COc1ccc(C(C)(C)C)cc1NC(=O)c1ccoc1C,-1.0,3.2,6.0,-6.6,5.8
COc1ccc(CNC(C)C(=O)Nc2ccc3ccccc3c2)cc1OC (configuration not stated),-1.9,-2.1,3.9,-5.7,3.3
CC1(C)CN=C(N(Cc2ccccc2)C(=O)Nc2ccccc2)S1,-12.9,2.7,9.1,-1.2,7.2
O=C(NCc1ccc2c3c(cccc13)C(=O)N2)c1cccs1,56.2*,56.6*,-51.8,8.2,41.7*
C/C(Cc1ccccc1)=N\NC(=O)CNC(=O)c1cccc(Cl)c1,-1.3,7.8,9.4,3.6,-2.7
O=C(O)c1ccc(N/C(=N\S(=O)(=O)c2ccc(Cl)cc2)c2ccccc2)cc1,19.5,44.0*,-14.9,15.5,63.5*
SMILES,hK5 inh,FXIa inh,m-calpain inh,Thrombin inh,FXIIa inh
COC(=O)c1ccc(NC(=O)COc2ccc(S(=O)(=O)NC(C)C)cc2)cc1,51.8*,1.3,13.7,11.0,15.8
Cc1ccccc1NC(NC(=O)c1cccnc1)C(Cl)(Cl)Cl (configuration not stated),2.3,-4.0,26.1,-4.7,4.8
Cc1ccc(-c2nc(CS(=O)(=O)CC(=O)N3CCCCCC3)c(C)o2)cc1,0.6,0.2,13.8,-1.8,8.3
O=C(NCc1ccccc1)c1cccnc1N1CCOCC1,72.1*,2.4,9.1,10.2,-7.8
O=C(COc1ccc2c(c1)CCC2)N1CCN(c2ccccc2F)CC1,-8.0,-5.1,36.2,-8.0,0.8
O=C(CCCN1C(=O)CCC1=O)Nc1ccc(Br)cc1F,61.5*,-0.8,6.2,10.2,16.0
O=c1c(-c2ccc(Cl)cc2)cnc2n1CCS2,-11.3,-3.8,24.2,0.1,1.2
Cc1ccc(SCCCCN2C(=O)NC(C)(C)C2=O)cc1,1.2,1.1,-26.4,-4.7,-1.0
O=C(Cc1ccccc1Cl)Nc1cccc(S(=O)(=O)N2CCOCC2)c1,-9.1,-3.6,-1.7,-5.7,-1.7
